# According to ChEMBL document CHEMBL5331087, “Targeted AURKA degradation: Towards new therapeutic agents for neuroblastoma” (Eur J Med Chem, 2023):
# Active and inactive are the calls of the source. The rule behind the calls is not given here.
# Columns and labels:
# [1] = Antiproliferative activity against human NGP cells assessed as reduction in cell viability incubated for 48 hrs; assay type: functional, cell-based
# Outline: (§1)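 Cells were grown in RPMI 1640 with 10% FCS and 2 mM L-glutamine. Seeding was 4500 cells/well for NGP, IMR-32 and N206, and 2100 cells/well for SK-N-AS, with adherence overnight. Compound was dispensed over a concentration range in triplicate. Confluence was imaged live for 48 h and normalised to the DMSO control. Absolute IC50 came from a four-parameter variable-slope fit (n = 4).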
# [2] = biological target: T1, Protein cereblon/Aurora kinase A (Homo sapiens) (UniProt O14965+Q96SW2); experiment: PROTAC activity at AURKA/CRBN in human NGP cells assessed as downregulation of AURKA level at 10 to 1000 nM measured for 24 hrs by Western blot analysis; assay type: cell-based; details: dose 10-1000 nM
# T1 sequence (Q96SW2 whole entry, looked up, one chain of several): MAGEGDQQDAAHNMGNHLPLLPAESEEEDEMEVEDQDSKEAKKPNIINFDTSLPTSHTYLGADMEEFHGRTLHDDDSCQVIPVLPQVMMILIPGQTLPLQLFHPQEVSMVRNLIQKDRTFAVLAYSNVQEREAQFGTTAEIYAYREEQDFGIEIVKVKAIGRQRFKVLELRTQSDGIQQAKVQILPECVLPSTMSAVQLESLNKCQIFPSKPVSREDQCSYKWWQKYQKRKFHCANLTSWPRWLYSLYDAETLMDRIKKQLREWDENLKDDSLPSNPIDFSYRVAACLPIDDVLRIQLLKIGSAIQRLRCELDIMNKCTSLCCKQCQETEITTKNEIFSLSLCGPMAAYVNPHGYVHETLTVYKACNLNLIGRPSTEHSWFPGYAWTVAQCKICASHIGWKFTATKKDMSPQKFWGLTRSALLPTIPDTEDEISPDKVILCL
# Outline: (§2)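 NGP cells were seeded at about 2×10^6 per flask, adhered for 48 h, and were then treated for 24 h with DMSO matched. Lysis was in RIPA with protease/phosphatase inhibitors. AURKA was quantified by capillary Simple Western with peak areas normalised to vinculin. Fold change is relative to DMSO (mean ± SD, n = 3).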
# [3] = biological target: T1, Protein cereblon/Aurora kinase A (Homo sapiens); experiment: PROTAC activity at AURKA/CRBN in human NGP cells assessed as AURKA degradation at 10 nM measured for 24 hrs by Western blot analysis relative to control; assay type: cell-based; outline: as §2
# [4] = biological target: T1, Protein cereblon/Aurora kinase A (Homo sapiens); experiment: PROTAC activity at AURKA/CRBN in human NGP cells assessed as AURKA degradation at 10 to 1000 nM measured for 24 hrs by Western blot analysis relative to control; assay type: cell-based; details: dose 10-1000 nM; outline: as §2
# [5] = biological target: T1, Protein cereblon/Aurora kinase A (Homo sapiens); experiment: PROTAC activity at AURKA/CRBN in human NGP cells assessed as AURKA degradation at 0.1 to 1000 nM measured for 24 hrs by Western blot analysis relative to control; assay type: cell-based; details: dose 0.1-1000 nM; outline: as §2
# Homo sapiens [6] = species on record: Homo sapiens; experiment: Growth inhibition of patient derived NB139 Neuroblastoma organoid assessed as reduction in viability incubated for […] by CellTiter Glo 3D assay relative to control; assay type: functional
# [7] = biological target: T1, Protein cereblon/Aurora kinase A (Homo sapiens); experiment: PROTAC activity at AURKA/CRBN in human NGP cells assessed as AURKA degradation at 10 to 1000 nM measured for 24 hrs by immunoblotting analysis; assay type: cell-based; details: dose 10-1000 nM; outline: as §2
# NGP = experiment: Antiproliferative activity against human NGP cells assessed as reduction in cell viability incubated for 48 hrs relative to control; assay type: functional
# IMR-32 [8] = experiment: Antiproliferative activity against human IMR-32 cells assessed as reduction in cell viability incubated for 48 hrs relative to control; assay type: functional
# Outline: (§3)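 Cells grown in RPMI 1640 with 10% fetal calf serum, 2 mM L-glutamine and penicillin/streptomycin at 37 °C, 5% CO2. Seeded at 4500 (IMR-32) or 2100 (SK-N-AS) cells/well in 384-well plates and left to adhere overnight. Concentration range dispensed in triplicate. Confluence tracked by IncuCyte live-cell imaging, and 48h values normalized to DMSO. Absolute IC50 taken from a four-parameter variable-slope fit (n = 4).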
# SK-N-AS [9] = experiment: Antiproliferative activity against human SK-N-AS cells assessed as reduction in cell viability incubated for 48 hrs relative to control; assay type: functional; outline: as §3
# [10] = biological target: T2, N-myc proto-oncogene protein (Homo sapiens) (UniProt P04198); experiment: Induction of MYCN degradation in human NGP cells at 500 nM measured upto 72 hrs by Western blot analysis; assay type: cell-based
# T2 sequence (whole entry): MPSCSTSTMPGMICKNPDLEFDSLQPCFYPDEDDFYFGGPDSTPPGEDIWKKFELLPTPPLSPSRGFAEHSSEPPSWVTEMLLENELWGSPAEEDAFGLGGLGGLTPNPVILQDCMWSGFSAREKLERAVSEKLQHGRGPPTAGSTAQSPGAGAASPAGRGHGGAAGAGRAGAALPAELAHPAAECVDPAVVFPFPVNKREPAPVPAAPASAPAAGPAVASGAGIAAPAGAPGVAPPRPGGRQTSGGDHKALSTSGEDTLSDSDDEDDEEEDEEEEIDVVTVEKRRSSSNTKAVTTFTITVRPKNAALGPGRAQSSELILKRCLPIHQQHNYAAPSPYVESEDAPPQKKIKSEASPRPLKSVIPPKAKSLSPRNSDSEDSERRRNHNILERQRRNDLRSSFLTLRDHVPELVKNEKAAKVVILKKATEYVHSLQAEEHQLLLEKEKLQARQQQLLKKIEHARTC
# Outline: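 NGP cells were treated with 500 nM compound and harvested at 0, 1, 3, 6, 24, 48 and 72 h. RIPA lysates (35 µg) were run on 10% SDS-PAGE and blotted to nitrocellulose. AURKA and MYCN were probed with vinculin as loading control and quantified by densitometry. Values are percent remaining relative to the DMSO control at each timepoint (n = 3).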
# Homo sapiens [11] = species on record: Homo sapiens; experiment: Growth inhibition of patient derived NB059 Neuroblastoma organoid assessed as reduction in viability incubated for […] by CellTiter Glo 3D assay relative to control; assay type: functional
# [12] = Growth inhibition of patient derived NB059 Neuroblastoma organoid assessed as reduction in viability incubated for 48 hrs by CellTiter Glo 3D assay; assay type: functional, tissue-based, Homo sapiens; details: in the assay text read “120 hrs” for “48 hrs”
# Outline: (§4)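 Patient-derived organoids were dissociated to single cells with Accutase and seeded in NB organoid medium at 5000 (000GKX), 20000 (NB059), 5000 (NB067) or 3000 (NB139) cells/well. Compound was added after 24 h over a concentration range in triplicate, with DMSO matched. Incubation was 120 h at 37 °C and 5% CO2. Viability was read by CellTiter-Glo 3D, and absolute IC50 derived (n = 1).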
# [13] = Growth inhibition of patient derived NB139 Neuroblastoma organoid assessed as reduction in viability […] by CellTiter Glo 3D assay; assay type: functional, tissue-based; details: Homo sapiens; outline: as §4
# Homo sapiens [14] = species on record: Homo sapiens; experiment: Growth inhibition of patient derived 000GKX Neuroblastoma organoid assessed as reduction in viability incubated for […] by CellTiter Glo 3D assay relative to control; assay type: functional
# IMR-32 [15] = experiment: Antiproliferative activity against human IMR-32 cells assessed as reduction in cell viability incubated for 48 hrs; assay type: functional, cell-based; details: IMR-32, 48 h; outline: as §1
# [16] = Growth inhibition of patient derived 000GKX Neuroblastoma organoid assessed as reduction in viability […] by CellTiter Glo 3D assay; assay type: functional, tissue-based, Homo sapiens; details: Homo sapiens, Neuroblastoma organoid; read-out: IC50; outline: as §4
# N206 = experiment: Antiproliferative activity against human N206 cells assessed as reduction in cell viability incubated for 48 hrs relative to control; assay type: functional
# SK-N-AS [17] = experiment: Antiproliferative activity against human SK-N-AS cells assessed as reduction in cell viability incubated for 48 hrs; assay type: functional, cell-based; details: sk-n-as; outline: as §1
# [18] = Antiproliferative activity against human N206 cells assessed as reduction in cell viability incubated for 48 hrs; assay type: functional, cell-based; outline: as §1
# Homo sapiens [19] = species on record: Homo sapiens; experiment: Growth inhibition of patient derived NB067 Neuroblastoma organoid assessed as reduction in viability incubated for […] by CellTiter Glo 3D assay relative to control; assay type: functional
# [20] = Growth inhibition of patient derived NB067 Neuroblastoma organoid assessed as reduction in viability […] by CellTiter Glo 3D assay; assay type: functional, tissue-based; details: Homo sapiens; outline: as §4
# [21] = biological target: T1, Protein cereblon/Aurora kinase A (Homo sapiens); experiment: PROTAC activity at AURKA/CRBN in human NGP cells assessed as AURKA degradation measured for 24 hrs by Western blot analysis; assay type: cell-based; details: dose 10-1000 nM
# [22] = biological target: T3, Aurora kinase A (Homo sapiens) (UniProt O14965); experiment: Induction of AURKA degradation (unknown origin) measured for 6 hrs relative to control
# T3 sequence (whole entry): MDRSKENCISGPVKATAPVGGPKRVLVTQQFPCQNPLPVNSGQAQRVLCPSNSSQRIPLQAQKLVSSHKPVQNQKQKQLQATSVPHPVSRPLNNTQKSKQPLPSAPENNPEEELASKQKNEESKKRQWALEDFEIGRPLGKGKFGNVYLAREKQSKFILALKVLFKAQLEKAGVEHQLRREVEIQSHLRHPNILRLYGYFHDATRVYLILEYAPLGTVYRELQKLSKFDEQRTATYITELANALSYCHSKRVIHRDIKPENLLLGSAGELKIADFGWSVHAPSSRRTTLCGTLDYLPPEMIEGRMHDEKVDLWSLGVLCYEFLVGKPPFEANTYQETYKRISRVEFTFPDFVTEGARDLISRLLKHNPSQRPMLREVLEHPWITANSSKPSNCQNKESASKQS
# Aurora kinase A = biological target: T4, Aurora kinase A (Homo sapiens, UniProt O14965); experiment: Induction of AURKA degradation (unknown origin) measured for 6 hrs
# T4 sequence (O14965 whole entry): T3 sequence (whole entry)
# [23] = biological target: T1, Protein cereblon/Aurora kinase A (Homo sapiens); experiment: PROTAC activity at AURKA/CRBN in human NGP cells assessed as reduction in AURKA level at 100 nM measured for 24 hrs by Western blot analysis relative to control; assay type: cell-based; design: scale not given: the % may be the effect or the level left; outline: as §2
# [24] = biological target: T1, Protein cereblon/Aurora kinase A (Homo sapiens); experiment: PROTAC activity at AURKA/CRBN in human NGP cells assessed as reduction in AURKA level at 10 nM measured for 24 hrs by Western blot analysis relative to control; assay type: cell-based; design: scale not given: the % may be the effect or the level left; outline: as §2
# [25] = biological target: T1, Protein cereblon/Aurora kinase A (Homo sapiens); experiment: PROTAC activity at AURKA/CRBN in human NGP cells assessed as AURKA degradation at 1000 nM measured for 24 hrs by Western blot analysis relative to control; assay type: cell-based; outline: as §2
compound,measurement,setting,value
CN1C(=O)CCC(N2C(=O)c3cccc(OCCOCCOCCOCCNC(=O)[C@]4(Cc5cccc(Nc6nccs6)n5)CC[C@@H](Oc5cccc(Cl)c5F)CC4)c3C2=O)C1=O (stereo partly drawn),IC50,[1],1100 nM
same,Activity,[2],inactive
O=C1CCC(N2C(=O)c3ccc(OCCOCCOCCOCCOCCNC(=O)[C@]4(Cc5cccc(Nc6nccs6)n5)CC[C@@H](Oc5cccc(Cl)c5F)CC4)cc3C2=O)C(=O)N1 (stereo partly drawn),Emax,[3],85%
same,IC50,[1],34 nM
same,Emax,[4],85%
COc1cc(Nc2ncc3c(n2)-c2ccc(Cl)cc2C(c2c(F)cccc2OC)=NC3)ccc1C(=O)NCCOCCOCCNC(=O)COc1cccc2c1C(=O)N(C1CCC(=O)NC1=O)C2=O (stereo not drawn),IC50,[1],877 nM
same,Emax,[5],73%
O=C(O)[C@]1(Cc2cccc(Nc3nccs3)n2)CC[C@@H](Oc2cccc(Cl)c2F)CC1 [MK-5108],Emax,Homo sapiens [6],44.1%
same,Activity,[7],inactive
same,Emax,NGP,32.9%
same,Emax,IMR-32 [8],20.4%
same,IC50,[1],362 nM
same,Emax,SK-N-AS [9],58.5%
same,Activity,[10],Active
same,Emax,Homo sapiens [11],75.9%
same,IC50,[12],Not Active
same,IC50,[13],900 nM
same,Emax,Homo sapiens [14],59.5%
same,IC50,IMR-32 [15],199 nM
same,IC50,[16],483 nM
same,Emax,N206,53.2%
same,IC50,SK-N-AS [17],Not Active
same,IC50,[18],Not Active
same,Emax,Homo sapiens [19],14.2%
same,IC50,[20],75.3 nM
O=C1CCC(N2C(=O)c3cccc(OCCOCCOCCNC(=O)[C@]4(Cc5cccc(Nc6nccs6)n5)CC[C@@H](Oc5cccc(Cl)c5F)CC4)c3C2=O)C(=O)N1 (stereo partly drawn),IC50,[1],80.8 nM
same,Activity,[21],Active
same,Emax,[4],85%
O=C(COc1cccc2c1C(=O)N(C1CCC(=O)NC1=O)C2=O)NCCOCCOCCOCCNC(=O)[C@]1(Cc2cccc(Nc3nccs3)n2)CC[C@@H](Oc2cccc(Cl)c2F)CC1 (stereo partly drawn),IC50,[1],102 nM
same,Emax,[22],82%
same,DC50,Aurora kinase A,3 nM
O=C1CCC(N2C(=O)c3cccc(OCCOCCOCCOCCOCCNC(=O)[C@]4(Cc5cccc(Nc6nccs6)n5)CC[C@@H](Oc5cccc(Cl)c5F)CC4)c3C2=O)C(=O)N1 (stereo partly drawn),IC50,[1],50.9 nM
same,Activity,[21],Active
same,Emax,[4],85%
O=C1CCC(N2C(=O)c3cccc(OCCOCCNC(=O)[C@]4(Cc5cccc(Nc6nccs6)n5)CC[C@@H](Oc5cccc(Cl)c5F)CC4)c3C2=O)C(=O)N1 (stereo partly drawn),IC50,[1],1310 nM
same,Activity,[21],inactive
same,Activity,[4],inactive
O=C(COc1cccc2c1C(=O)N(C1CCC(=O)NC1=O)C2=O)NCCOCCOCCNC(=O)[C@]1(Cc2cccc(Nc3nccs3)n2)CC[C@@H](Oc2cccc(Cl)c2F)CC1 (stereo partly drawn),IC50,[1],83.3 nM
same,Activity,[21],Active
O=C1CCC(N2C(=O)c3ccc(OCCOCCOCCOCCNC(=O)[C@]4(Cc5cccc(Nc6nccs6)n5)CC[C@@H](Oc5cccc(Cl)c5F)CC4)cc3C2=O)C(=O)N1 (stereo partly drawn),Emax,[3],85%
same,IC50,[1],40.1 nM
same,Emax,[4],85%
O=C1CCC(N2C(=O)c3ccc(OCCOCCNC(=O)[C@]4(Cc5cccc(Nc6nccs6)n5)CC[C@@H](Oc5cccc(Cl)c5F)CC4)cc3C2=O)C(=O)N1 (stereo partly drawn),IC50,[1],63.3 nM
same,Activity,[23],17%
same,Activity,[24],45%
same,Activity,[25],Active
O=C1CCC(N2C(=O)c3ccc(OCCOCCOCCNC(=O)[C@]4(Cc5cccc(Nc6nccs6)n5)CC[C@@H](Oc5cccc(Cl)c5F)CC4)cc3C2=O)C(=O)N1 (stereo partly drawn),IC50,[1],69.9 nM
same,Emax,[4],85%
